The text below walks through data of the array DNA melting data of Ke et al. (doi:10.1101/2024.01.08.574731).

Series [1] can be described thus: folding enthalpy; higher = less favourable; fluorescence melt of hairpins on a sequencing array, two-state fit. Conditions: sodium 0.088 M. The gist of the method:
(§1)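 Library hairpins on a sequenced MiSeq flow cell carried annealed Cy3 and quencher oligos, and their Cy3 fluorescence was imaged in 50 mM Na-HEPES pH 8.0 with 25 mM NaCl, in 2.5 °C steps up to 60 °C. Signals were normalised to Cy3 before quenching and to control constructs. Melting temperature and folding enthalpy were obtained from bootstrapped two-state fits, combined by inverse-variance weighting across four replicates, and the fitted temperatures were then raised by 9.35 °C to match UV melts.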

Series [2] in a line: melting temperature; fluorescence melt of hairpins on a sequencing array, two-state fit, raised by 9.35 °C to match UV melts. Conditions: sodium 0.088 M. An outline of the steps:
as §1

Take GGTGTTGAAAAACACC ((((((....)))))): in series [1], the folding enthalpy was -37 kcal/mol. In series [2], the Tm was 57.9 °C.

Turning to GGTGTTGGAAACAACGTC (..((((....))))..), the folding enthalpy in series [1] was -26.5 kcal/mol. The Tm in series [2] was determined as 47.2 °C.

Consider GGTGTTGGAAACAGTACC (((..((....))..))), for which, in series [1], the folding enthalpy is -18.7 kcal/mol. The Tm in series [2] is 31.7 °C.

As for GGTGTTGGAAACGACATC (.(((.(....).))).), the folding enthalpy in series [1] was -21.3 kcal/mol. In series [2], the Tm turned out to be 33.2 °C.

For GGTGTTGGAAACGATACC (((.(.(....).).))), the folding enthalpy in series [1] is -14.2 kcal/mol. In addition, the Tm in series [2] was determined as 33.2 °C.

Take GGTTACACGAAAGTGACC (((..(((....)))))): in series [1], the folding enthalpy was -16.6 kcal/mol. In series [2], the Tm worked out at 35.5 °C.

For the sequence GGTTACCCGAAAGGGACC (((..(((....)))))), in series [1], the folding enthalpy is -12.9 kcal/mol. Besides, the Tm in series [2] is 35.2 °C.

Turning to GGTTACCGAAAGGTACC (((.(((....)))))), the folding enthalpy in series [1] is -20.4 kcal/mol. Also, in series [2], the Tm was 51 °C.

Turning to GGTTACGAAAGTAAACC ((((((....))).))), the folding enthalpy in series [1] is -24.2 kcal/mol. The Tm in series [2] was found to be 48.8 °C.

With GGTTACGAAAGTAACC ((((((....)))))), the folding enthalpy in series [1] is -34.7 kcal/mol. Besides, the Tm in series [2] is 67.5 °C.

GGTTACGAAAGTACTACC ((((((....)))..))): the folding enthalpy in series [1] was -23.2 kcal/mol. The Tm in series [2] stood at 28.4 °C.

Consider GGTTACGAAAGTAGAACC ((((((....)))..))), for which the folding enthalpy in series [1] is -18.2 kcal/mol. Moreover, the Tm in series [2] worked out at 37.8 °C.

As for GGTTACGAAAGTAGGACC ((((((....)))..))), the folding enthalpy in series [1] was -11.5 kcal/mol. Also, in series [2], the Tm came out at 32 °C.

On to GGTTACGAAAGTATAACC ((((((....)))..))), for which the folding enthalpy in series [1] is -20 kcal/mol. Besides, the Tm in series [2] came out at 37.2 °C.

GGTTACGCGAAAGCGACC (((..(((....)))))): the folding enthalpy in series [1] was -12.4 kcal/mol. For the same sequence, the Tm in series [2] turned out to be 37.2 °C.

Consider GGTTACGGAAACGTAACC (((((((....))))))), for which the folding enthalpy in series [1] was -43 kcal/mol. Further, the Tm in series [2] came to 65.4 °C.

With GGTTAGCCGAAAGGCACC (((..(((....)))))), the folding enthalpy in series [1] was -13.5 kcal/mol. Besides, in series [2], the Tm was 41.2 °C.

Regarding GGTTAGGGAAACCCAACC ((((.((....)).)))), the folding enthalpy in series [1] was -28.6 kcal/mol. Further, in series [2], the Tm came to 41 °C.

Consider GGTTAGGGAAACCTAACC (((((((....))))))), for which, in series [1], the folding enthalpy is -46.4 kcal/mol. In addition, in series [2], the Tm amounted to 58.3 °C.

GGTTAGGGAAACCTAGTC (..((((....))))..): the folding enthalpy in series [1] was -11.7 kcal/mol. Further, in series [2], the Tm turned out to be 28.7 °C.

For GGTTAGGGAAACTTAACC (((((.(....).))))), the folding enthalpy in series [1] is -25.1 kcal/mol. The Tm in series [2] was 37.6 °C.

GGTTAGTCGAAAGACACC (((..(((....)))))): in series [1], the folding enthalpy was -17.2 kcal/mol. The Tm in series [2] was found to be 35.5 °C.

As to GGTTATGAAAATAACC ((((((....)))))), in series [1], the folding enthalpy is -31.8 kcal/mol. In series [2], the Tm was 50.9 °C.

Turning to GGTTATGGAAACATAGCC ((.((((....)))).)), the folding enthalpy in series [1] was -31.1 kcal/mol. The Tm in series [2] is 43.8 °C.

On to GGTTCAACGAAAGTTACC (((..(((....)))))), for which, in series [1], the folding enthalpy was -14.4 kcal/mol. Also, the Tm in series [2] turned out to be 27.8 °C.

Take GGTTCCGAAAGGACCACC ((((((....)))..))): in series [1], the folding enthalpy was -14 kcal/mol. Besides, the Tm in series [2] is 44.3 °C.

As to GGTTCCGAAAGGAGACC ((((((....))).))), the folding enthalpy in series [1] is -23.8 kcal/mol. Besides, in series [2], the Tm came out at 47.6 °C.

Turning to GGTTCCGCGAAAGCGACC (((..(((....)))))), the folding enthalpy in series [1] is -8.82 kcal/mol. The Tm in series [2] stood at 28.4 °C.

As for GGTTCCGGAAACAGAACC (((((.(....).))))), the folding enthalpy in series [1] is -35.7 kcal/mol. In addition, in series [2], the Tm is 41.1 °C.

In the case of GGTTCGACGAAAGTCACC (((..(((....)))))), the folding enthalpy in series [1] is -11.9 kcal/mol. Moreover, the Tm in series [2] came to 24.9 °C.

GGTTCGGCGAAAGCCACC (((..(((....)))))): the folding enthalpy in series [1] was -9.35 kcal/mol. The Tm in series [2] stood at 28.7 °C.

Take GGTTCTACGAAAGTAACC (((..(((....)))))): the folding enthalpy in series [1] was -19.6 kcal/mol. For the same sequence, the Tm in series [2] came out at 28.2 °C.

With GGTTCTCGAAAGAGGACC (((.(((....))).))), the folding enthalpy in series [1] was -42.8 kcal/mol. The Tm in series [2] came to 57.2 °C.

GGTTCTGAAAAGAACC ((((((....)))))): the folding enthalpy in series [1] is -33.3 kcal/mol. Moreover, the Tm in series [2] came to 59.2 °C.

With GGTTCTGGAAACAGAGTC (..((((....))))..), the folding enthalpy in series [1] was -11.8 kcal/mol. Moreover, the Tm in series [2] was determined as 28.1 °C.

Consider GGTTGAGCGAAAGCTACC (((..(((....)))))), for which the folding enthalpy in series [1] is -13.1 kcal/mol. Further, the Tm in series [2] came to 42.4 °C.

Turning to GGTTGAGGAAACTCGATC (.(.(((....))).).), the folding enthalpy in series [1] is -16.8 kcal/mol. In series [2], the Tm was determined as 29.8 °C.
